Assay results gathered from unrelated publications.
Each line is one published result; the experiments were not run side by side.
Target: Phosphatidylinositol 3-kinase C2 domain-containing subunit gamma (PIK3C2G, Homo sapiens, UniProt O75747)
Residues used in one study (O75747 1-1486): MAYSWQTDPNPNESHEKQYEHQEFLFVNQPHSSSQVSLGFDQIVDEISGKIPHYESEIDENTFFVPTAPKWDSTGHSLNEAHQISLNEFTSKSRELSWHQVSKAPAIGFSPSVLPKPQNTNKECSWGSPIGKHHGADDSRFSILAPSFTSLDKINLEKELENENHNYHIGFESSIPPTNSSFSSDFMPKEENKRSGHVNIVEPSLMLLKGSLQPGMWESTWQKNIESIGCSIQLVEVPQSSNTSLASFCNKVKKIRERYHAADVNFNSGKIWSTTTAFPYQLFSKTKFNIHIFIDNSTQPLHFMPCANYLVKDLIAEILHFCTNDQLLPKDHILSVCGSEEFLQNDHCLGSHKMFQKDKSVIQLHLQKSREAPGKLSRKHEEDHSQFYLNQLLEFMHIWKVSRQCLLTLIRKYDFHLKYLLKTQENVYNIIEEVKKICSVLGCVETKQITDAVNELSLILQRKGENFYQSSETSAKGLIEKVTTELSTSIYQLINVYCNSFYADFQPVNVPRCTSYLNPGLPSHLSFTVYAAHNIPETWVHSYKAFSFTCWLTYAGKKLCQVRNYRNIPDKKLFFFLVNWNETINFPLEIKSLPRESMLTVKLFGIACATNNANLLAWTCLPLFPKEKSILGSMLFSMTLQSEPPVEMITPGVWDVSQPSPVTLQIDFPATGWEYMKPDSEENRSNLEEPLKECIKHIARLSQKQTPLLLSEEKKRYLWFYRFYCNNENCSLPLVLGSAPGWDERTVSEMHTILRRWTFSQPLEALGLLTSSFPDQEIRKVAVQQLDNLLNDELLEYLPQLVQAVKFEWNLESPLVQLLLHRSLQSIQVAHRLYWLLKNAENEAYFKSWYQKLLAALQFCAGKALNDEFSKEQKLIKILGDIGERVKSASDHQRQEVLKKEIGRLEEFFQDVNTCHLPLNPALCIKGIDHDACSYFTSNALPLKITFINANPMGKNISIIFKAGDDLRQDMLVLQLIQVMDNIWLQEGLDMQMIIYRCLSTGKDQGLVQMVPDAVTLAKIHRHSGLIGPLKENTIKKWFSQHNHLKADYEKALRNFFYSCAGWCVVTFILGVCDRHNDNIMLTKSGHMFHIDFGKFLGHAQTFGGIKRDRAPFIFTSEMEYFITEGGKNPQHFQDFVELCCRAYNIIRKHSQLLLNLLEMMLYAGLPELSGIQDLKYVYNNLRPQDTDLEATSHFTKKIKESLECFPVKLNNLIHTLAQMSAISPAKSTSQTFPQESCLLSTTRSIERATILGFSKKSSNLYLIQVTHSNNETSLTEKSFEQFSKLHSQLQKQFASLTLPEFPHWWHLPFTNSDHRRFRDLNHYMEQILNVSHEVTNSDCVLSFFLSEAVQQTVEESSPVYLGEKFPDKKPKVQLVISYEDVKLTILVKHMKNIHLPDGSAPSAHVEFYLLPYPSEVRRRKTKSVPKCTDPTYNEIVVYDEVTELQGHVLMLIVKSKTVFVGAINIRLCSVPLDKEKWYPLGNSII

For `Cc1cnc(Nc2ccc(C(=O)N3CCC(N4CCCC4)CC3)cc2)nc1-c1cc2ccccc2s1`, the remaining binding was 90% (binding; competition with immobilised ligand; 1 µM).
With `COc1cnc(Nc2cccc(S(N)(=O)=O)c2)nc1N1CCN(c2ccccc2)C(=O)C1` the remaining binding was 54% (binding; competition with immobilised ligand; 1 µM).
`Cc1nc(NC(=O)N2CCC[C@H]2C(N)=O)sc1-c1ccnc(C(C)(C)C(F)(F)F)c1` gave a remaining binding of 9.6% (binding; competition with immobilised ligand; 10 µM).
The remaining binding of `CC(=O)N1CCC(c2ccc(C(=O)NC3=NCCN3)cc2C(F)(F)F)CC1` is reported as 85% (cell-free assay; competition with immobilised ligand; 1 µM).
`COc1ncc2cc3ccccc3nc2c1C#N` gave a remaining binding of 84% (cell-free assay; competition with immobilised ligand; 5 µM).
With `CN(C)c1ncc(F)c(-c2cnn3ncccc23)n1` the remaining binding was 56% (binding; 1 µM).
For `Nc1ncc2c(n1)-c1c([nH]c3ccc(C#CC4CC4)cc13)CCCC2`, the remaining binding was 92% (binding; competition with immobilised ligand; 1 µM).
With `O=C(NCCCN1CCOCC1)c1ccc(Nc2ncc(Cl)c(-c3ccc(Cl)s3)n2)cc1` the remaining binding was 100% (binding; competition with immobilised ligand; 1 µM).
`CN(c1nccc(-c2cnn3ncccc23)n1)C1CC1` has a remaining binding of 99% (binding; 1 µM).
With `COc1ccc2c(O[C@@H]3C[C@H]4C(=O)N[C@]5(C(=O)O)CC5/C=C\CCCCC[C@H](NC(=O)OC5CCCC5)C(=O)N4C3)cc(-c3csc(NC(=O)C(C)C)n3)nc2c1C` (some centres unmarked) the remaining binding was 86% (cell-free assay; competition with immobilised ligand; 1 µM).
The remaining binding of `F[C@@H]1CCN(c2nccc(-c3cnn4ncccc34)n2)C1` is reported as 82% (binding; 1 µM).
For `N#CC1(c2ccccn2)CCN(Cc2cc(C(=O)N3CCCC3)c(=O)n3ccccc23)CC1`, the remaining binding was 73% (cell-free assay; competition with immobilised ligand; 1 µM).
With `C[C@@H](c1ccc(-n2cnc3c(N)ncnc32)cc1)N1CCc2nn(C)c(Cc3ccccc3)c2C1=O` the remaining binding was 92% (binding; competition with immobilised ligand; 0.1 µM).
With `CNCc1ccccc1-c1csc([C@@H](C)Nc2nc(C)nc3cc(OC)c(OC)cc23)c1` the remaining binding was 59% (cell-free assay; competition with immobilised ligand; 1 µM).
`O=C(Nc1c[nH]nc1C(=O)NC1CCNCC1)c1cc(F)cc(F)c1` has a remaining binding of 100% (binding; competition with immobilised ligand; 1 µM).
`CN(C)C(=O)Cn1cc(-c2nc([C@@](C)(c3ccc(-c4cnc(N)nc4)cc3)C3CC3)no2)cn1` has a remaining binding of 66% (cell-free assay; competition with immobilised ligand; 1 µM).
`N[C@@H]1CCN(c2nccc(-c3cnn4ncccc34)n2)C1` has a remaining binding of 100% (binding; 1 µM).
`O=C(c1ccc(Nc2ncc(Cl)c(-c3cc4ccccc4s3)n2)cc1)N1CCC(N2CCCC2)CC1` has a remaining binding of 96% (binding; competition with immobilised ligand; 1 µM).
`O=C(NCc1ncc(C(F)(F)F)cc1Cl)c1ccc2c(c1)C1(CCS(=O)(=O)CC1)[C@@H](C1CC1)N2S(=O)(=O)c1ccc(F)cc1` gave a remaining binding of 75% (cell-free assay; competition with immobilised ligand; 1 µM).
The remaining binding of `CN(C)c1nccc(-c2cnn3ncccc23)n1` is reported as 100% (binding; 1 µM).
